One experiment has as its system DNMT. Description: DNMT inhibition. To be noted: Supporting Information Graph SI-1. It is filed as biochemical.
The next experiment deals with KHMTs. The experiment can be described thus: KHMT inhibition. It is filed as biochemical. To be noted: Supporting Information Graph SI-1.
The next experiment concerns PRMTs. The experiment can be described thus: PRMT inhibition. The experiment is classed as biochemical. To be noted: Supporting Information Graph SI-1.
A further experiment concerns MCF-7 cells. The experiment can be described thus: In situ probe labeling with in-gel TAMRA fluorescence, MCF-7. It is filed as cell-based, human. To be noted: 100 μM competitor, 10 μM probe 4, UV irradiation. Put shortly:
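MCF-7 cells (RPMI 1640, 10% FCS) at 80–90% confluence were washed and put in serum-free medium. They got 10 μM probe for 1 h at 37 °C, with 100 μM competitor, then 1 h of 365 nm UV. Lysis in RIPA plus protease inhibitors. SDS-PAGE, fluorescence scan, SYPRO Ruby loading control.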

For the next experiment, the system named is recombinant GRP94. It is filed as binding. To be noted: at 50 μM.
The test system of another experiment is recombinant HSP90α. The experiment is classed as binding. The note with it: at 50 μM.
Experiment [1] deals with K-562, KG-1, MOLM-13, and WM-266–4 cells. The experiment can be described thus: In situ probe labeling with in-gel TAMRA fluorescence, other cancer cell lines. The note with it: K-562, KG-1, MOLM-13, WM-266–4 cells, 1 h treatment with 10 μM probe, triplicate. It is filed as cell-based, human. Put shortly: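 Cell media: K-562 in RPMI 1640 with 10% FCS, KG-1 and MOLM-13 with 20% FCS, WM-266–4 in EMEM with 10% FCS. Cells were treated in serum-free medium, in triplicate, with 10 μM probe, control probe or 1% DMSO for 1 h at 37 °C. UV at 365 nm for 1 h, then RIPA lysis. Click with TAMRA-biotin-azide/CuSO4/TCEP/TBTA, SDS-PAGE, in-gel fluorescence, SYPRO Ruby loading control.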

Consider `Nc1nc(=O)n(COCc2ccccc2)cc1C(=O)NCC[C@H]1O[C@@H](n2cnc3c(N)ncnc32)[C@H](O)[C@@H]1O` [Compound 2], for which the “activity against DNMT” value in the experiment with DNMT was “inactive”. Also, the “activity against KHMTs” value with KHMTs is “inactive”. The “activity against PRMTs” value with PRMTs is “inactive”. Further, the “labeling of probe 4 after competition” value in the experiment on MCF-7 cells is recorded as “completely abolished”. Besides, in the experiment on recombinant GRP94, the “binding to GRP94” value was “minor binding”. For the same compound, in the experiment with recombinant HSP90α, the “binding to HSP90α” value is “no significant binding”.
As to `C#CCCCC(=O)Nc1ccc(C(=O)c2ccc(NC(=O)CCCCNC(=O)OC(C)(C)C)cc2)cc1` [Compound 5, N-(4-(4-(5-(Boc-amino)pentanamido)benzoyl)phenyl)hex-5-ynamide], in experiment [1], the “labeling of band at 100 kDa / fluorescent labeling” value is recorded as “absence of fluorescent labeling”.
Regarding `COCn1cc(C(=O)NCC[C@H]2O[C@@H](n3cnc4c(N)ncnc43)[C@H](O)[C@@H]2O)c(N)nc1=O` [Compound 1, 1-(Methoxymethyl)-N-((5′-deoxyadenosin-5′-yl)methyl)cytosine-5-carboxamide], in the experiment with DNMT, the “activity against DNMT” value is “inactive”. For the same compound, in the experiment with KHMTs, the “activity against KHMTs” value is “inactive”. For the same compound, the “activity against PRMTs” value in the experiment on PRMTs was “inactive”. The “labeling of probe 4 after competition” value with MCF-7 cells was “completely abolished”. For the same compound, the “binding to GRP94” value with recombinant GRP94 is “minor binding”. Further, the “binding to HSP90α” value in the experiment with recombinant HSP90α is given as “no significant binding”.

The values are drawn from article PMC7336334 (ACS chemical biology, 2020).
